Results taken from ChEMBL document CHEMBL4316609, “Chemical synthesis and functional characterization of a new class of ceramide analogues as anti-cancer agents” (Bioorg Med Chem, 2019).
The source made the active and inactive calls. The calls are words filed in the database; no cut-off is given here.

Experiments:
A-431 = assay: Cytotoxicity against human A431 cells measured after 48 hrs by MTT assay; assay type: functional, cell-based; settings: A-431, 48 h
Summary of the method: (§1)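 Seeded at 7x10^3 cells/well and allowed 24 h to attach. Compounds added at final 0 to 200 μM and incubated 48 h. Viability read by MTT. IC50 taken as the concentration giving 50% growth inhibition; mean ± SD, N = 4.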

[1] = Cytotoxicity against human SA cells measured after 48 hrs by MTT assay; assay type: functional, cell-based; settings: +SA cell; summary of the method: as §1
MCF7 [2] = assay: Cytotoxicity against human MCF7 cells measured after 48 hrs by MTT assay; assay type: functional, cell-based; settings: MCF7, 48 h; summary of the method: as §1
SiHa = assay: Cytotoxicity against human SiHa cells measured after 48 hrs by MTT assay; assay type: functional, cell-based; summary of the method: as §1
SW-620 [3] = assay: Cytotoxicity against human SW620 cells measured after 48 hrs by MTT assay; assay type: functional, cell-based; settings: SW-620, 48 h; summary of the method: as §1
LS-411N = assay: Potentiation of TRAIL-induced cytotoxicity against human LS411N cells assessed as reduction in cell growth at cytotoxic IC50 measured after 48 hrs by MTT assay; assay type: functional, cell-based
Summary of the method: (§2)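 Viability read by MTT. Growth inhibition calculated as OD570 of untreated minus OD570 of treated cells; mean and SD.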

SW-620 [4] = assay: Potentiation of TRAIL-induced cytotoxicity against human SW620 cells assessed as reduction in cell growth at cytotoxic IC50 measured after 48 hrs by MTT assay; assay type: functional, cell-based; summary of the method: as §2
MCF7 [5] = assay: Potentiation of TRAIL-induced cytotoxicity against human MCF7 cells assessed as reduction in cell growth at cytotoxic IC50 measured after 48 hrs by MTT assay; assay type: functional, cell-based; summary of the method: as §2
HeLa = assay: Potentiation of TRAIL-induced cytotoxicity against human HeLa cells assessed as reduction in cell growth at cytotoxic IC50 measured after 48 hrs by MTT assay; assay type: functional, cell-based; summary of the method: as §2
HepG2 [6] = assay: Potentiation of TRAIL-induced cytotoxicity against human HepG2 cells assessed as reduction in cell growth at cytotoxic IC50 measured after 48 hrs by MTT assay; assay type: functional, cell-based; summary of the method: as §2
HepG2 [7] = assay: Cytotoxicity against human HepG2 cells measured after 48 hrs by MTT assay; assay type: functional, cell-based; settings: HepG2, 48 h; summary of the method: as §1
SW-620 [8] = assay: Induction of apoptosis in human SW620 cells assessed as Bcl-xl protein level at 15 uM measured after 48 hrs by Western blot analysis relative to beta-actin (reference value: 1); assay type: functional
SW-620 [9] = assay: Induction of apoptosis in human SW620 cells assessed as Bcl-xl protein level at 10 uM measured after 48 hrs by Western blot analysis relative to beta-actin (reference value: 1); assay type: functional
SW-620 [10] = assay: Induction of apoptosis in human SW620 cells assessed as morphological changes by measuring appearance of shining cells at cytotoxic IC50 measured after 8 to 24 hrs by Hoechst 33342 staining based fluorescence microscopic analysis; assay type: functional, cell-based
SW-620 [11] = assay: Induction of apoptosis in human SW620 cells assessed as XIAP protein level at 10 uM measured after 48 hrs by Western blot analysis relative to beta-actin (reference value: 1); assay type: functional
SW-620 [12] = assay: Induction of apoptosis in human SW620 cells assessed as XIAP protein level at 15 uM measured after 48 hrs by Western blot analysis relative to beta-actin (reference value: 1); assay type: functional
SW-620 [13] = assay: Induction of apoptosis in human SW620 cells assessed as XIAP protein level at 20 uM measured after 48 hrs by Western blot analysis relative to beta-actin (reference value: 1); assay type: functional
SW-620 [14] = assay: Antitumor activity against human SW620 cells xenografted in athymic mouse assessed as suppression of tumor growth at 100 mg/kg administered as injection every other day for 15 days measured during compound dosing; assay type: functional, organism-based
Summary of the method: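 SW620 colon carcinoma cells (3x10^6 per mouse) implanted subcutaneously in athymic mice. Randomised at 60-80 mm³ tumour size, n=6 per group. Dosed 100 mg/kg on alternate days for 15 days. Vehicle control received 200 μL 1% polyoxyethylated castor oil. Tumour measured in three diameters with a caliper to give volume.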

SW-620 [15] = assay: Induction of apoptosis in human SW620 cells assessed as Bcl-xl protein level at 20 uM measured after 48 hrs by Western blot analysis relative to beta-actin (reference value: 1); assay type: functional
SW-620 [16] = assay: Toxicity in athymic mouse xenografted with human SW620 cells assessed as serum creatine kinase level at 100 mg/kg administered as injection every other day for 15 days measured post last dose by ELISA (reference value: 1.94 +/- 1.04 U/L); settings: in vivo, 360 h

Row | Structure (SMILES) | IC50 (A-431) | IC50 [1] | IC50 (MCF7 [2]) | IC50 (SiHa) | IC50 (SW-620 [3]) | Activity (LS-411N) | Activity (SW-620 [4]) | Activity (MCF7 [5]) | Activity (HeLa) | Activity (HepG2 [6]) | IC50 (HepG2 [7]) | fold change (FC) (SW-620 [8]) | fold change (FC) (SW-620 [9]) | Activity (SW-620 [10]) | fold change (FC) (SW-620 [11]) | fold change (FC) (SW-620 [12]) | fold change (FC) (SW-620 [13]) | Activity (SW-620 [14]) | fold change (FC) (SW-620 [15]) | Activity (SW-620 [16])
1 | CCCCCCCCCCCCNC(=O)[C@@H](NC(=O)c1ccccc1)[C@@H](C)O | 41.2 µM | 75.5 µM | 36.6 µM | 63.9 µM | 200 µM | Active | Active | Active | Active | Active | – | – | – | – | – | – | – | – | – | –
2 | CCCCCCCCCCCCCCCCCCNC(=O)[C@@H](NC(=O)c1nccc2ccccc12)[C@@H](C)O | 44.1 µM | 49.1 µM | 30.8 µM | 51.2 µM | – | Active | Active | Active | Active | Active | 96.9 µM | – | – | – | – | – | – | – | – | –
3 | CCCCCCCCCCCCCCNC(=O)[C@@H](NS(=O)(=O)c1ccc2ccccc2c1)[C@@H](C)O | 19.6 µM | 10.2 µM | 12.2 µM | 11.1 µM | 9.36 µM | – | – | – | – | – | 11.4 µM | 1.08 | 1.05 | Active | 1.21 | 1.14 | 0.93 | Active | 0.55 | 2.63 U/L
4 | CCCCCCCCCCCCCCNC(=O)[C@@H](NC(=O)c1cc2ccccc2n1C)[C@@H](C)O | 13.7 µM | 25.7 µM | 25.7 µM | 26.5 µM | 21.5 µM | – | – | – | – | – | 34.5 µM | – | – | Active | – | – | – | – | – | –
5 | CCCCCCCCCCCCCCNC(=O)[C@@H](N)[C@@H](C)O | 14.6 µM | 11 µM | 10.7 µM | 11 µM | 18.7 µM | – | – | – | – | – | – | 0.68 | 0.82 | – | 1.22 | 1.29 | 0.15 | Active | 0.34 | 2.98 U/L
6 | C/C=C/C=C/C(=O)N[C@H](C(=O)NCCCCCCCC)[C@@H](C)O | 58.2 µM | 40.4 µM | – | – | 200 µM | Active | Active | Active | Active | Active | – | – | – | – | – | – | – | – | – | –
7 | CCCCCCCCCCCCCCNC(=O)[C@@H](NC(=O)Cc1c[nH]c2ccccc12)[C@@H](C)O | 15.5 µM | 11.5 µM | 6.81 µM | 4.8 µM | 22 µM | – | – | – | – | – | 21.1 µM | 1.46 | 1.32 | Active | 1.03 | 0.86 | 0.06 | Active | 0.47 | 2.44 U/L
8 | CCCCCCCCCCCCNC(=O)[C@@H](NC(=O)c1nccc2ccccc12)[C@@H](C)O | 62.8 µM | 51.9 µM | 50.5 µM | 56.6 µM | 65.8 µM | Active | Active | Active | Active | Active | 65.7 µM | – | – | – | – | – | – | – | – | –
9 | CCCCCCCCCCCCCCNC(=O)[C@@H](NS(=O)(=O)c1ccc(C)cc1)[C@@H](C)O | 12 µM | 10.9 µM | 12.9 µM | 19.2 µM | 15.2 µM | – | – | – | – | – | 10.9 µM | 0.73 | 0.88 | Active | 1.06 | 1 | 0.94 | Active | 0.67 | 2.32 U/L
10 | CCCCCCCCCCCCNC(=O)[C@@H](NC(=O)c1ccco1)[C@@H](C)O | 92.4 µM | 93.5 µM | 67.5 µM | 64.3 µM | 87.5 µM | Active | Active | Active | Active | Active | – | – | – | – | – | – | – | – | – | –
11 | CCCCCCCCNC(=O)[C@@H](NC(=O)c1cccs1)[C@@H](C)O | 32.1 µM | 60.9 µM | 72.5 µM | 91.9 µM | – | Active | Active | Active | Active | Active | – | – | – | – | – | – | – | – | – | –
12 | CCCCCCCCNC(=O)[C@@H](NC(=O)c1cc2ccccc2o1)[C@@H](C)O | 52.7 µM | 40.8 µM | 47.2 µM | 66.5 µM | 200 µM | Active | Active | Active | Active | Active | 81.3 µM | – | – | – | – | – | – | – | – | –
